Measured values pooled from the literature.
Each line is one published result; the experiments were not run side by side.
CYP1A2: Cytochrome P450 1A2 (CYP1A2, Homo sapiens, UniProt P05177)

`COC(=O)C1CCN(C(=O)c2cccc(NCc3cnc4nc(N)nc(N)c4n3)c2)CC1` gave an inhibition of -15.2% (CYP1A2; enzyme activity, inhibitor, luciferase; 10 µM).
`Cc1cc(Nc2cc(N3CCN(C)CC3)nc(/C=C/c3ccccc3)n2)n[nH]1` gave a Vd/F of 748 L (human, plasma; oral, 80 mg/m², multiple doses, patients).
`COc1cc(C(=O)NC2CCN(C)CC2)c(F)cc1Nc1ncc(C(F)(F)F)c(Oc2cccc3c2C(=O)N(C)C3)n1` has a Vd/F of 873 L (human, plasma; oral, 10 mg, single dose, patients).
`COC(=O)C1CCN(C(=O)c2ccc(NCc3cnc4nc(N)nc(N)c4n3)cn2)CC1` gave an inhibition of -8.69% (CYP1A2; enzyme activity, inhibitor, luciferase; 10 µM).
`CCNc1nc(Nc2ccc(F)c(Cl)c2)c2ccccc2n1` gave a viability of 100% (Vero; cell growth or viability, MTT; 31.25 µg/mL).
For `COC(=O)C1CCN(C(=O)c2ccc(N(CCCO)Cc3cnc4nc(N)nc(N)c4n3)cc2)CC1`, the inhibition was -2.09% (Cytochrome P450 3A4 (CYP3A4, Homo sapiens, UniProt P08684); enzyme activity, inhibitor, luciferase; 10 µM).
With `Cn1cnc2c1c(=O)n(CC(=O)Nc1c(Cl)cccc1Cl)c(=O)n2C` the viability was 7.99% (Vero; cell growth or viability, MTT; 1000 µg/mL).
For `O=S(=O)(NNc1nnc(Cl)c2ccccc12)c1ccc(F)cc1`, the viability was 99.8% (Vero; cell growth or viability, MTT; 31.25 µg/mL).
`COc1ccc([C@@H]2CN(C(=O)[C@@H](O)CO)C[C@@]2(C)[C@@H](C)O)cc1OC1CN(c2ccc(C)cn2)C1` gave a Vd/F of 84.3 L (human, plasma; oral, 30 mg, single dose, healthy volunteers).
The Cmax of `CC(C)(C)c1ccc(O)c(CN(Cc2cc(C(C)(C)C)ccc2O)C2CCC(NC(N)=O)CC2)c1` (stereo not shown) is reported as 609 ng/g (male C57BL/6 mouse, brain; intraperitoneal, 5 mg/kg, single dose).
